ChEMBL document CHEMBL1152606, “Thienylhalomethylketones: Irreversible glycogen synthase kinase 3 inhibitors as useful pharmacological tools” (Bioorg Med Chem, 2009)
Activity calls are given as the source filed them. The calls are words filed in the database; no cut-off is given here.

Legend:
[1] = target: D(3) dopamine receptor (Homo sapiens) (UniProt P35462); assay: Displacement of [3H]spiperone from human recombinant dopamine D3 receptor expressed in CHO cells at 10 uM; format: cell-based
Summary of the method: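 Human recombinant D3 receptor from CHO cells; [3H]spiperone 0.3 nM as ligand; (+)-buctaclamol reference compound.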

[2] = test system: 5-HT (non-selective) serotonin receptor (Rattus norvegicus); assay: Inhibition of [3H]serotonine binding to non-selective 5-HT serotoninergic receptor in rat cerebral cortex at 10 uM
[3] = target: Dual specificity mitogen-activated protein kinase kinase 1 (Oryctolagus cuniculus) (UniProt P29678); assay: Inhibition of rabbit recombinant MEK1 expressed in Escherichia coli at 10 uM by liquid scintillation counting in presence of [33gammaP]ATP
Sequence of Dual specificity mitogen-activated protein kinase kinase 1 (Oryctolagus cuniculus) (P29678 whole entry): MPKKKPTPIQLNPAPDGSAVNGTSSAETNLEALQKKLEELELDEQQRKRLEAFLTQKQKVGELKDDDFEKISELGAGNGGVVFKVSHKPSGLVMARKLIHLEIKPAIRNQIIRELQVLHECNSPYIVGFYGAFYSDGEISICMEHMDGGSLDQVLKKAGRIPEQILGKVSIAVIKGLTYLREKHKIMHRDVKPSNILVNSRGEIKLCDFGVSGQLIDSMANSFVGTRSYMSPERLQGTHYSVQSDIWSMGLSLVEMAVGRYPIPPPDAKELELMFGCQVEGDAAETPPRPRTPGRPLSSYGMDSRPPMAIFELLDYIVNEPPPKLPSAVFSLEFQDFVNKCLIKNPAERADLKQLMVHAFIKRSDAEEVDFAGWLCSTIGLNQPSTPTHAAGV
Summary of the method: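 Rabbit recombinant MEK1 from E. coli; ATP plus unactivated MAP kinase (0.01 mg/mL) as substrate; staurosporine reference; liquid scintillation detection; 10 µM.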

Rattus norvegicus [4] = species on record: Rattus norvegicus; assay: Inhibition of rat recombinant MAPK at 10 uM by liquid scintillation counting in presence of [33gammaP]ATP
Summary of the method: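 Rat recombinant ERK42 MAP kinase expressed in E. coli; [γ33-P]ATP with MBP (0.5 mg/mL); staurosporine reference; liquid scintillation read-out; 10 µM compound.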

[5] = target: Insulin receptor (Homo sapiens) (UniProt P06213); assay: Inhibition of human recombinant IR at 10 uM by liquid scintillation counting in presence of [33gammaP]ATP
Sequence of Insulin receptor (Homo sapiens) (P06213 28-758 limits assumed): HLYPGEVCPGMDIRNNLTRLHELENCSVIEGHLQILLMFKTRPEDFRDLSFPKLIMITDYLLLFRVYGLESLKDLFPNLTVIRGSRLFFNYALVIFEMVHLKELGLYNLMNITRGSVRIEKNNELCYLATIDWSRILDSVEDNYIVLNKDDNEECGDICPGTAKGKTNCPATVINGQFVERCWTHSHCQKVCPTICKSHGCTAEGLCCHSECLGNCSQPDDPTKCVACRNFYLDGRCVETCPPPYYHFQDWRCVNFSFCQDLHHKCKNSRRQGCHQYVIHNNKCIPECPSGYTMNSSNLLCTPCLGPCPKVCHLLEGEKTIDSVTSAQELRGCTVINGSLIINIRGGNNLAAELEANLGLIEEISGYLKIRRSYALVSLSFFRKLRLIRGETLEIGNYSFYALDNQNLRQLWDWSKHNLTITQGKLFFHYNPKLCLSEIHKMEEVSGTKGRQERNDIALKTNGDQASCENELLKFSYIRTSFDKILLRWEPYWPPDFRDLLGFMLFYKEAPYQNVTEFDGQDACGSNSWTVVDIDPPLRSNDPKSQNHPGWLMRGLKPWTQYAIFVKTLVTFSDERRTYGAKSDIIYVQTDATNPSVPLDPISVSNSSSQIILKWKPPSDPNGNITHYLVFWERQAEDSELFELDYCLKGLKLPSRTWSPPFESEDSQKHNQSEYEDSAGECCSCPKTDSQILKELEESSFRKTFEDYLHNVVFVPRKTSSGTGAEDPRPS
Sequence of Insulin receptor (Homo sapiens) (P06213 763-1382 limits assumed): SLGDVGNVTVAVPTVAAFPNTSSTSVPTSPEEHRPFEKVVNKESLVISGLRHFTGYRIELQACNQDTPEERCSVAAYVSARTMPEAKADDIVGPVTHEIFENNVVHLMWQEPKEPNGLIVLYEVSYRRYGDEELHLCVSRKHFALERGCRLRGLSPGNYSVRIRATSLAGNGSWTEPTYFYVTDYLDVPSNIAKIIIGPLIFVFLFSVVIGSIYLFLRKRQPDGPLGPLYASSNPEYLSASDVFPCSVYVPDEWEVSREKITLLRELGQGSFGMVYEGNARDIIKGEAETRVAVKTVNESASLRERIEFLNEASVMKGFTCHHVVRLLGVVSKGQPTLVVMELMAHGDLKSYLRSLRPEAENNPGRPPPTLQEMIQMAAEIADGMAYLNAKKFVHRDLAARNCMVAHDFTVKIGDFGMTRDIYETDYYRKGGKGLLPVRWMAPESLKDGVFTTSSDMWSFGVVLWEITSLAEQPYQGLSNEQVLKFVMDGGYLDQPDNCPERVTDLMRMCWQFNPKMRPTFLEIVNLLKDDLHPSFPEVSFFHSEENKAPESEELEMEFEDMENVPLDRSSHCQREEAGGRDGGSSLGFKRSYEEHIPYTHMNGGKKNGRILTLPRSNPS
Summary of the method: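 Human recombinant insulin receptor kinase; [γ33-P]ATP plus poly GT (0.03 mg/mL); staurosporine reference; liquid scintillation detection; 10 µM compound.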

[6] = target: Glutamate NMDA receptor (Rattus norvegicus) (UniProt P35439+Q00959+Q00960+Q00961+Q62645+Q8VHN2+Q9R1M7); assay: Displacement of [3H]CGP39653 from NMDA receptor in rat cerebral cortex at 10 uM; format: tissue-based
[7] = target: Proto-oncogene tyrosine-protein kinase Src (Homo sapiens) (UniProt P12931); assay: Inhibition of Src at 10 uM
Sequence of Proto-oncogene tyrosine-protein kinase Src (Homo sapiens) (P12931 2-536 limits assumed): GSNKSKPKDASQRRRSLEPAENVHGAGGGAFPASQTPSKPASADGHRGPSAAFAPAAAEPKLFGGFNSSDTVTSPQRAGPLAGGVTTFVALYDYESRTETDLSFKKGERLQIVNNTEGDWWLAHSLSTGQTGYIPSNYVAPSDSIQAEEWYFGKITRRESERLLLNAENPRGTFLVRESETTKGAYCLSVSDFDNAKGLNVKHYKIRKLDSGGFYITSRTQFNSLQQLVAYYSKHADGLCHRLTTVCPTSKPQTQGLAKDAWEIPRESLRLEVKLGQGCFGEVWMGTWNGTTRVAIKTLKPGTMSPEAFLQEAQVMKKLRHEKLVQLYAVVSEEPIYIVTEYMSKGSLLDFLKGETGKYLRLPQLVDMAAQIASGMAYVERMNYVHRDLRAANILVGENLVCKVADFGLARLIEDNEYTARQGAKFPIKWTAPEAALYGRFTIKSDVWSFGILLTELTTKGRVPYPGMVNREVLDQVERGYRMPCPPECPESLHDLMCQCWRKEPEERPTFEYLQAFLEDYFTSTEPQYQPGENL

Bos taurus = species on record: Bos taurus; assay: Inhibition of bovine thymus p56LCK at 10 uM by liquid scintillation counting in presence of [33gammaP]ATP
Summary of the method: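 p56lck from bovine thymus; [γ33-P]ATP with polyGT (0.5 mg/mL) substrate; staurosporine reference; liquid scintillation read-out; compounds tested at 10 µM.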

Rattus norvegicus [8] = species on record: Rattus norvegicus; assay: Displacement of [3H]cystisine from alpha-BGTX sensitive nicotinic acetylcholine receptor in rat cerebral cortex; format: tissue-based; design: concentration or dose not given beside the values; details: concentration not given here
[9] = target: Epidermal growth factor receptor (Homo sapiens) (UniProt P00533); assay: Inhibition of EGFR in human A431 at 10 uM by liquid scintillation counting in presence of [33gammaP]ATP
Sequence of Epidermal growth factor receptor (Homo sapiens) (P00533 whole entry): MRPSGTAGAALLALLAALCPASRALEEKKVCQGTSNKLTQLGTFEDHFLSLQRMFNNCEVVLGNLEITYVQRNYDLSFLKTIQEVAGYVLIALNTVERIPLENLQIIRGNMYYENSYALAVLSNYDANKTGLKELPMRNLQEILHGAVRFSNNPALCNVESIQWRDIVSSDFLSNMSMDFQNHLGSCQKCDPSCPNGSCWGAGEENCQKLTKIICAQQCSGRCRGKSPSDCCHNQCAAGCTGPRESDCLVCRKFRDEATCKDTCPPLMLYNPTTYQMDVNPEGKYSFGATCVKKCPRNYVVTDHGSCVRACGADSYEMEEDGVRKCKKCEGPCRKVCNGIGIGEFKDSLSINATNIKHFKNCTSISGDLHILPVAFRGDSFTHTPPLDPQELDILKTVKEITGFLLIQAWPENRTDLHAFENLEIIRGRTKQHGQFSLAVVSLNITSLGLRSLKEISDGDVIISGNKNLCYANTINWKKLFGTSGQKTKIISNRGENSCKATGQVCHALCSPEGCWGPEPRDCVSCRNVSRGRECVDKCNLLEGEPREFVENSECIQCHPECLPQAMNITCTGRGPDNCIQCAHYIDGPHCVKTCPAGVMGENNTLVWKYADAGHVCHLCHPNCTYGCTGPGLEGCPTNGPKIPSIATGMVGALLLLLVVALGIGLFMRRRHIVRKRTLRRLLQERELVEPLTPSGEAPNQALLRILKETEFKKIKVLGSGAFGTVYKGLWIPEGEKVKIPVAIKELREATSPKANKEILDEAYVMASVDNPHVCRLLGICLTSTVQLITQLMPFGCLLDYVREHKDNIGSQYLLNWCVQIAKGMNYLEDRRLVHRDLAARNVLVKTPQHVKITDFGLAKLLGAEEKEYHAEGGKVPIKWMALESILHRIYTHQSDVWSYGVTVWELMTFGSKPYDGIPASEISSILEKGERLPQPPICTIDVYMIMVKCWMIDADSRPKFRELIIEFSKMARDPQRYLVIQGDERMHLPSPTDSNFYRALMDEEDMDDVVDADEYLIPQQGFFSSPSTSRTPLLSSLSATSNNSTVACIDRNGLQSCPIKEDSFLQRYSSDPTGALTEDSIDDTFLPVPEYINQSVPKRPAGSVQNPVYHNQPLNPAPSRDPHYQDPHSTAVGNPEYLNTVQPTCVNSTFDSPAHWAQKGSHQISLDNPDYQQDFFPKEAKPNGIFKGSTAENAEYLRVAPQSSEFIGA
Summary of the method: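 EGFR kinase from A-431 cells; substrate [γ33-P]ATP plus poly GAT (0.48 mg/mL); PD 153035 reference; product measured by liquid scintillation; compounds at 10 µM.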

[10] = target: D(2) dopamine receptor (Homo sapiens) (UniProt P14416); assay: Displacement of [3H]spiperone from human recombinant dopamine D2 receptor expressed in CHO cells at 10 uM; format: cell-based
Sequence of D(2) dopamine receptor (Homo sapiens) (P14416 whole entry): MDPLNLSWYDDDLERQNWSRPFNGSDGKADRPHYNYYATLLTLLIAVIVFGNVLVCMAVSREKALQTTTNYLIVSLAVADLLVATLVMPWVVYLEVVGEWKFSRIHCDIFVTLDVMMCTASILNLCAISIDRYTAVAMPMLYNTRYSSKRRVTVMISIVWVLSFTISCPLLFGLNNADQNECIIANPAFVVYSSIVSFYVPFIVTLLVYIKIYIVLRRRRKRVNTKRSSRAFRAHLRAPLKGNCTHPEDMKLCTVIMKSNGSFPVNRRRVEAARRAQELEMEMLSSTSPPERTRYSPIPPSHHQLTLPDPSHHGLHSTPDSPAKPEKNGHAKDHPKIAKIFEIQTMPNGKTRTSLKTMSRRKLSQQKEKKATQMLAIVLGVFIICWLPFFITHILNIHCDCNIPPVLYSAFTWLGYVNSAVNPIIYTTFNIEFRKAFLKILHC
Summary of the method: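 Human recombinant D2 receptor expressed in CHO cells; [3H]spiperone ligand at 0.3 nM; (+)-buctaclamol as reference compound.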

[11] = target: Tyrosine-protein kinase ABL1 (Mus musculus) (UniProt P00520); assay: Inhibition of mouse recombinant Abl expressed in Escherichia coli at 10 uM by fluorescence polarization
Sequence of Tyrosine-protein kinase ABL1 (Mus musculus) (P00520 whole entry): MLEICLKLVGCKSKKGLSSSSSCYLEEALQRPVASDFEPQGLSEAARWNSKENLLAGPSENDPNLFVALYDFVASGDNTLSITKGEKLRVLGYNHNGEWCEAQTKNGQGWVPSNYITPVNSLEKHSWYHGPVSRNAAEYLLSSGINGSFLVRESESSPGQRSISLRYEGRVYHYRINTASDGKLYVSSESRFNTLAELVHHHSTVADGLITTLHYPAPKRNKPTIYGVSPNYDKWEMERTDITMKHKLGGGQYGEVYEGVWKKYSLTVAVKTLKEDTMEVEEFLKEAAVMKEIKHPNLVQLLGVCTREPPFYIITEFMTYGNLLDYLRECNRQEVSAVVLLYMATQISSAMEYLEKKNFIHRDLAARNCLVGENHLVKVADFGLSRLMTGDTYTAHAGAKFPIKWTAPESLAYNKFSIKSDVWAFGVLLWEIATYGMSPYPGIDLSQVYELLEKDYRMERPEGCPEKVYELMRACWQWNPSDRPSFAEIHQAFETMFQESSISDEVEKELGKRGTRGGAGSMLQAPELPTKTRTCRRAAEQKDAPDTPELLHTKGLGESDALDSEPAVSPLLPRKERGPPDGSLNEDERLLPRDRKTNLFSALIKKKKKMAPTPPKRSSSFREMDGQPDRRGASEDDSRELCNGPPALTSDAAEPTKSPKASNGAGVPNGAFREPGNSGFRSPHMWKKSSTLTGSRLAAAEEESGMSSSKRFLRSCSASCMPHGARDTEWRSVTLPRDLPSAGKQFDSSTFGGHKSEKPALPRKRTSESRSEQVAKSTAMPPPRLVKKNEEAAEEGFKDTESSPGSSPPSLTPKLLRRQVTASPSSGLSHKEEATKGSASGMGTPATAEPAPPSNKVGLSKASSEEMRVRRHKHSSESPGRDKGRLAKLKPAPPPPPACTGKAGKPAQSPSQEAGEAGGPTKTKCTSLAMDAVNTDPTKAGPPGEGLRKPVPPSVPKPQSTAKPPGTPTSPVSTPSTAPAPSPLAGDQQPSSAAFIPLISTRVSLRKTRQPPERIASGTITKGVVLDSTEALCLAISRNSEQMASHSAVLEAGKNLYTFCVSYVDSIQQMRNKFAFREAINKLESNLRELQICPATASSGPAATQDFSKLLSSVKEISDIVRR

Rattus norvegicus [12] = species on record: Rattus norvegicus; assay: Displacement of [3H]AMPA from AMPA receptor in rat cerebral cortex at 10 uM; format: tissue-based
Rattus norvegicus [13] = species on record: Rattus norvegicus; assay: Displacement of [3H]cystisine from alpha-BGTX insensitive nicotinic acetylcholine receptor in rat cerebral cortex at 10 uM; format: tissue-based
[14] = target: Glycogen synthase kinase-3 beta (Homo sapiens, UniProt P49841); assay: Inhibition of GSK3-beta by liquid scintillation counting
Summary of the method: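 GSK-3β enzyme incubated with test compound at various concentrations, GS-1 peptide substrate (15 mM as printed), 15 μM ATP plus 0.2 μCi [γ-32P]ATP, in 50 mM Tris pH 7.5, 10 mM MgCl2, 1 mM EGTA, 1 mM EDTA; 20 min at 37 °C. Aliquots spotted on P81 phosphocellulose, washed in 1% phosphoric acid, counted by liquid scintillation.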

Rattus norvegicus [15] = species on record: Rattus norvegicus; assay: Inhibition of rat CAM2 at 10 uM by liquid scintillation counting in presence of [33gammaP]ATP
Summary of the method: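 CaM kinase II from rat brain; [γ33-P]ATP plus autocamtide-2 (5 µM); staurosporine reference; labelled autocamtide-2 counted by liquid scintillation; compounds at 10 µM.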

[16] = target: T1, Alpha-2A adrenergic receptor (Rattus norvegicus) (UniProt P22909); assay: Displacement of [3H]RX821002 from alpha2 adrenoceptor in rat cerebral cortex at 10 uM; format: tissue-based
T1 sequence (whole entry): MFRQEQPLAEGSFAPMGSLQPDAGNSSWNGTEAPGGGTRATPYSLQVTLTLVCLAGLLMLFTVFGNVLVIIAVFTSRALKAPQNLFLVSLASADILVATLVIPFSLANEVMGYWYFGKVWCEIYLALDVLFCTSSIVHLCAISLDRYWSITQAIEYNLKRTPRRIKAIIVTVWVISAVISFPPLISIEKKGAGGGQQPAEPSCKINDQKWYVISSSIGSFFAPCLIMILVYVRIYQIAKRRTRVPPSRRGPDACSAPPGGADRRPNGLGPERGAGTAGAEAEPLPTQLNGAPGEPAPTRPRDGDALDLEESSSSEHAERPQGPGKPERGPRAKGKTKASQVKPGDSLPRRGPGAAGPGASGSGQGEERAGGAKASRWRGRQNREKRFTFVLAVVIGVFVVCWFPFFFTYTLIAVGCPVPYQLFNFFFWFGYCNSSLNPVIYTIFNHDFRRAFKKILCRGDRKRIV
Summary of the method: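 Rat cerebral cortex source; [3H]RX 821002 ligand at 0.5 nM; yohimbine as reference compound; non-selective alpha-2 site.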

[17] = Displacement of [3H]QNB from muscarinic receptor at 10 uM
[18] = target: Glycogen synthase kinase-3 beta (Mus musculus) (UniProt Q9WV60); assay: Inhibition of GSK-3-beta-mediated tau phosphorylation in mouse granule cerebellar neurons cells after 16 hrs by Western blot
Summary of the method: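 Cerebellar granule neurons from P6 mice, plated on poly-L-lysine and grown 48 h in serum-free neurobasal/B-27 with 12.5 mM KCl; compounds 0.5–25 µM; LiCl 10 mM positive control with excess myo-inositol; lysates blotted with PHF-1 and Tau-1, normalised to β-actin, densitometry; mean of three experiments, control = 100 r.u.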

SMILES | inhibition [1] | inhibition [2] | inhibition [3] | inhibition (Rattus norvegicus [4]) | inhibition [5] | inhibition [6] | inhibition (Bos taurus) | inhibition (Rattus norvegicus [8]) | inhibition [9] | inhibition [10] | inhibition [11] | inhibition (Rattus norvegicus [12]) | inhibition (Rattus norvegicus [13]) | IC50 [14] | inhibition (Rattus norvegicus [15]) | inhibition [16] | inhibition [17] | also measured
O=C(CBr)c1cc(Br)c(Br)s1 | < 10% | < 10% | < 10% | < 10% | 12% | < 10% | < 10% | < 10% | < 10% | < 10% | < 10% | < 10% | < 10% | 1 µM | < 10% | < 10% | < 10% | inhibition [7]: 76%
CC(=O)c1ccccc1 [ACETOPHENONE] | – | – | – | – | – | – | – | – | – | – | – | – | – | > 100 µM | – | – | – | –
COc1cc2c(cc1OC)C(=O)CC2 | – | – | – | – | – | – | – | – | – | – | – | – | – | > 100 µM | – | – | – | –
O=C(CCl)c1scc(Br)c1Br | 12% | < 10% | < 10% | < 10% | < 10% | < 10% | 20% | < 10% | < 10% | < 10% | < 10% | < 10% | < 10% | – | < 10% | < 10% | 11% | –
O=C(CCl)c1cscc1Cl | < 10% | < 10% | < 10% | < 10% | < 10% | 16% | 31% | < 10% | < 10% | 13% | < 10% | < 10% | < 10% | – | < 10% | < 10% | < 10% | inhibition [7]: 24%; Activity [18]: Active
CC(=O)c1ccc(Cl)cc1 | – | – | – | – | – | – | – | – | – | – | – | – | – | > 100 µM | – | – | – | –
O=C(Nn1c2ccccc2c2ccccc21)c1ccccc1 | – | – | – | – | – | – | – | – | – | – | – | – | – | > 100 µM | – | – | – | –
O=C(CCCCl)c1cc(Cl)sc1Cl | – | – | – | – | – | – | – | – | – | – | – | – | – | > 100 µM | – | – | – | –
O=C(CBr)c1ccc(Br)s1 | – | – | – | – | – | – | – | – | – | – | – | – | – | 1 µM | – | – | – | –
OC(CCl)c1sc(Br)c(Br)c1Br (configuration not stated) | – | – | – | – | – | – | – | – | – | – | – | – | – | 75 µM | – | – | – | –
O=C(CCl)c1cc(Cl)sc1Cl | < 10% | 12% | < 10% | < 10% | < 10% | < 10% | 41% | < 10% | < 10% | < 10% | < 10% | 17% | < 10% | – | 10% | < 10% | < 10% | inhibition [7]: 12%
O=C(CCl)c1ccc(Cl)s1 | < 10% | < 10% | < 10% | < 10% | < 10% | < 10% | < 10% | < 10% | < 10% | < 10% | < 10% | 17% | < 10% | – | < 10% | < 10% | < 10% | inhibition [7]: < 10%; Activity [18]: Active
CCSC1=NC(c2ccccc2)=NN(c2ccccc2)c2ccccc21 | – | – | – | – | – | – | – | – | – | – | – | – | – | > 100 µM | – | – | – | –
O=Nn1c2ccccc2c2cc(Cl)ccc21 | – | – | – | – | – | – | – | – | – | – | – | – | – | > 100 µM | – | – | – | –
O=C(CCCCl)c1ccc(Cl)s1 | – | – | – | – | – | – | – | – | – | – | – | – | – | > 100 µM | – | – | – | –
